From EPA's CvTdb concentration-time database

Legend:
Rat [1] = experiment: concentration in plasma after dosing; details: dosed: Wyeth-14643, 5.0 mg/kg, oral, Male, Sprague-Dawley
Rat [2] = experiment: concentration in plasma after dosing; details: 3 h; dosed: Wyeth-14643; 2.0 mg/kg; oral; Male; Sprague-Dawley
Rat [3] = experiment: concentration in thymus after dosing; details: 6 h; dosed: Bis 2-Chloroethoxy Methane; 20 mg/kg; iv; Female; F344
Rat [4] = experiment: concentration in plasma after dosing; details: 20 min; dosed: Bis 2-Chloroethoxy Methane; 20 mg/kg; iv; Male; F344
Rat [5] = experiment: concentration in liver after dosing; details: 2 h; dosed: Bis 2-Chloroethoxy Methane; 20 mg/kg; iv; Female; F344
Rat [6] = experiment: concentration in plasma after dosing; details: 5 h; dosed: Bis 2-Chloroethoxy Methane; 20 mg/kg; iv; Female; F344
Rat [7] = experiment: concentration in plasma after dosing; details: 4 h; dosed: Bis 2-Chloroethoxy Methane; 40 mg/kg; iv; Male; Harlan Sprague Dawley
Rat [8] = experiment: concentration in thymus after dosing; details: 3 h; dosed: Bis 2-Chloroethoxy Methane; 20 mg/kg; iv; Male; F344
Rat [9] = experiment: concentration in heart after dosing; details: 4 h; dosed: Bis 2-Chloroethoxy Methane; 20 mg/kg; iv; Female; F344
Rat [10] = experiment: concentration in plasma after dosing; details: dosed: Fluorotelomer alcohol 8+2, 24 mg/kg, oral, Male, Harlan Sprague Dawley
Rat [11] = experiment: concentration in brain after dosing; details: 12 h; dosed: Fluorotelomer alcohol 8+2; 24 mg/kg; oral; Male; Harlan Sprague Dawley
Rat [12] = experiment: concentration in plasma after dosing; details: 3 h; dosed: Di-n-butyl phthalate; 100 mg/kg; oral; Male; Sprague-Dawley
Rat [13] = experiment: concentration in plasma after dosing; details: 15 h; dosed: Di-n-butyl phthalate; 100 mg/kg; oral; Male; Sprague-Dawley
Rat [14] = experiment: concentration in plasma after dosing; details: 20 min; dosed: Di-n-butyl phthalate; 20 mg/kg; iv; Male; Sprague-Dawley
Rat [15] = experiment: concentration in plasma after dosing; details: 6 h; dosed: Di-n-butyl phthalate; 20 mg/kg; iv; Male; Sprague-Dawley
Rat [16] = experiment: concentration in plasma after dosing; details: 5 min; dosed: Di-n-butyl phthalate; 100 mg/kg; oral; Male; Sprague-Dawley
Rat [17] = experiment: concentration in plasma after dosing; details: dosed: Perfluorodecanoic acid, 2 mg/kg, oral, Male, Harlan Sprague Dawley
Rat [18] = experiment: concentration in kidney after dosing; details: 3360 h; dosed: Perfluorodecanoic acid; 10 mg/kg; oral; Male; Harlan Sprague Dawley
Rat [19] = experiment: concentration in kidney after dosing; details: 864 h; dosed: Perfluorodecanoic acid; 10 mg/kg; oral; Male; Harlan Sprague Dawley
Rat [20] = experiment: concentration in plasma after dosing; details: dosed: Perfluorodecanoic acid, 2 mg/kg, iv, Male, F344
Rat [21] = experiment: concentration in plasma after dosing; details: dosed: Perfluorodecanoic acid, 2 mg/kg, iv, Male, F344; remark: listed apart in the source
Rat [22] = experiment: concentration in liver after dosing; details: 3360 h; dosed: Perfluorodecanoic acid; 10 mg/kg; oral; Male; Harlan Sprague Dawley
Rat [23] = experiment: concentration in plasma after dosing; details: dosed: Perfluorodecanoic acid, 2 mg/kg, iv, Male, F344; remark: listed apart in the source
Rat [24] = experiment: concentration in plasma after dosing; details: 12 h; dosed: Primidone; 80 mg/kg; oral; Female; F344
Rat [25] = experiment: concentration in plasma after dosing; details: 18 h; dosed: Primidone; 80 mg/kg; oral; Male; F344
Rat [26] = experiment: concentration in plasma after dosing; details: 0.5 h; dosed: Primidone; 30 mg/kg; oral; Male; F344
Rat [27] = experiment: concentration in plasma after dosing; details: 9 h; dosed: Primidone; 30 mg/kg; oral; Male; F344
Rat [28] = experiment: concentration in plasma after dosing; details: 10 min; dosed: Thiodiglycolic Acid; 20 mg/kg; iv; Female; Harlan Sprague Dawley
Rat [29] = experiment: concentration in liver after dosing; details: 2 h; dosed: Thiodiglycolic Acid; 20 mg/kg; iv; Male; Harlan Sprague Dawley
Rat [30] = experiment: concentration in liver after dosing; details: 3 h; dosed: Thiodiglycolic Acid; 20 mg/kg; iv; Female; Harlan Sprague Dawley
Rat [31] = experiment: concentration in thymus after dosing; details: 1 h; dosed: Thiodiglycolic Acid; 20 mg/kg; iv; Male; Harlan Sprague Dawley
Rat [32] = experiment: concentration in heart after dosing; details: 20 min; dosed: Thiodiglycolic Acid; 20 mg/kg; iv; Female; F344
Rat [33] = experiment: concentration in heart after dosing; details: 2 h; dosed: Thiodiglycolic Acid; 20 mg/kg; iv; Male; Harlan Sprague Dawley
Rat [34] = experiment: concentration in plasma after dosing; details: 5 min; dosed: dichloroacetic acid; 10 mg/kg; iv; Male; F344
Rat [35] = experiment: concentration in plasma after dosing; details: 20 min; dosed: dichloroacetic acid; 10 mg/kg; oral; Male; Harlan Sprague Dawley
human = details: dosed: tetrachloroethylene, 144 ppm, inhalation, duration: 4 hr, male
Outline: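 Points were largely digitised from plot screenshots with WebPlotDigitizer or otherwise copied from tables, and they remain in the units each source reported. They come from published in vivo toxicokinetic studies and two structured collections. Sampling and analytical methods follow each source and were often not reported.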

Question: For `Cc1cccc(Nc2cc(Cl)nc(SCC(=O)O)n2)c1C`, which concentration in plasma (Rat [1]; 2 h) is on record?
Answer: 3450 ng/mL

Question: What about the concentration in plasma (Rat [1]; 6 h) of the same compound?
Answer: 742 ng/mL

Question: What about the concentration in plasma (Rat [2]) of the same compound?
Answer: 426 ng/mL

Question: `ClCCOCOCCCl` [Bis 2-Chloroethoxy Methane] was tested. Which concentration in thymus (Rat [3]) did it give?
Answer: 32.1 ng/g

Question: And the concentration in plasma (Rat [4])?
Answer: 3180 ng/mL

Question: And the concentration in liver (Rat [5])?
Answer: 70.7 ng/g

Question: And the concentration in plasma (Rat [6])?
Answer: 24.8 ng/mL

Question: And the concentration in plasma (Rat [7])?
Answer: 238 ng/mL

Question: And the concentration in thymus (Rat [8])?
Answer: 134 ng/g

Question: And the concentration in heart (Rat [9])?
Answer: 55.5 ng/g

Question: Which results are given for `OCCC(F)(F)C(F)(F)C(F)(F)C(F)(F)C(F)(F)C(F)(F)C(F)(F)C(F)(F)F` [Fluorotelomer alcohol 8+2]?
Answer: concentration in plasma (Rat [10]; 0.25 h): 176 ng/mL; concentration in plasma (Rat [10]; 24 h): 3.78 ng/mL; concentration in brain (Rat [11]): 221 ng/g

Question: For `CCCCOC(=O)c1ccccc1C(=O)O` [Mono-n-butyl phthalate], which concentration in plasma (Rat [12]) is on record?
Answer: 1190 ng/mL

Question: And the concentration in plasma (Rat [13])?
Answer: 1250 ng/mL

Question: What about the concentration in plasma (Rat [14]) of the same compound?
Answer: 21300 ng/mL

Question: What about the concentration in plasma (Rat [15]) of the same compound?
Answer: 601 ng/mL

Question: What about the concentration in plasma (Rat [16]) of the same compound?
Answer: 3830 ng/mL

Question: Which concentration in plasma (Rat [17]; 1 h) does the source give for `O=C(O)C(F)(F)C(F)(F)C(F)(F)C(F)(F)C(F)(F)C(F)(F)C(F)(F)C(F)(F)C(F)(F)F` [Perfluorodecanoic acid] here?
Answer: 4030 ng/mL

Question: What about the concentration in plasma (Rat [17]; 192 h) of the same compound?
Answer: 4670 ng/mL

Question: What about the concentration in plasma (Rat [17]; 2520 h) of the same compound?
Answer: 645 ng/mL

Question: What about the concentration in kidney (Rat [18]) of the same compound?
Answer: 866 ng/g

Question: And the concentration in kidney (Rat [19])?
Answer: 6720 ng/g

Question: What about the concentration in plasma (Rat [20]; 24 h) of the same compound?
Answer: 4280 ng/mL

Question: What about the concentration in plasma (Rat [20]; 1848 h) of the same compound?
Answer: 646 ng/mL

Question: And the concentration in plasma (Rat [21]; 6 h)?
Answer: 6360 ng/mL

Question: And the concentration in plasma (Rat [21]; 864 h)?
Answer: 1550 ng/mL

Question: And the concentration in liver (Rat [22])?
Answer: 13300 ng/g

Question: What about the concentration in plasma (Rat [23]; 12 h) of the same compound?
Answer: 4670 ng/mL

Question: What about the concentration in plasma (Rat [23]; 1200 h) of the same compound?
Answer: 1400 ng/mL

Question: For `CCC1(c2ccccc2)C(=O)NC(=O)NC1=O` [Phenobarbital], which concentration in plasma (Rat [24]) is on record?
Answer: 2260 ng/mL

Question: And the concentration in plasma (Rat [25])?
Answer: 3110 ng/mL

Question: And the concentration in plasma (Rat [26])?
Answer: 330 ng/mL

Question: What about the concentration in plasma (Rat [27]) of the same compound?
Answer: 2930 ng/mL

Question: Which concentration in plasma (Rat [28]) does the source give for `O=C(O)CSCC(=O)O` [Thiodiglycolic Acid] here?
Answer: 40400 ng/mL

Question: What about the concentration in liver (Rat [29]) of the same compound?
Answer: 112000 ng/g

Question: What about the concentration in liver (Rat [30]) of the same compound?
Answer: 94200 ng/g

Question: And the concentration in thymus (Rat [31])?
Answer: 1900 ng/g

Question: And the concentration in heart (Rat [32])?
Answer: 3600 ng/g

Question: And the concentration in heart (Rat [33])?
Answer: 1440 ng/g

Question: Which results are given for `O=C(O)C(Cl)Cl` [dichloroacetic acid]?
Answer: concentration in plasma (Rat [34]): 15100 ng/mL; concentration in plasma (Rat [35]): 680 ng/mL

Question: How did the “amount in urine after dosing” value (human; 22 h) turn out when `O=C(O)C(Cl)(Cl)Cl` [trichloroacetic acid] was run?
Answer: 6.91 mg

Question: And the “amount in urine after dosing” value (human; 46 h)?
Answer: 2.33 mg

Question: And the “amount in urine after dosing” value (human; 70 h)?
Answer: 2.17 mg
